In test [1] the target is T1, Microtubule-associated protein tau (Homo sapiens, UniProt P10636). The test can be described thus: Displacement of Bis-ANS from solvent exposed hydrophobic site of non-aggregated human full length recombinant tau-441 expressed in Escherichia coli assessed as reduction in fluorescence intensity at 120 uM incubated for 72 hrs by Bis-ANS fluorescence assay. In a few lines:
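Competition control: non-aggregated tau441 (909 μg/mL) is held with compound and without heparin for 72 h at 37 °C. It is then mixed with Bis-ANS (100 μM final) for 60 min at room temperature. Fluorescence is read at 25 °C, ex 350 nm, emission 400–600 nm, and loss of 510 nm signal is taken as Bis-ANS displacement from tau hydrophobic sites.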

Test [2] deals with T1, Microtubule-associated protein tau. The test can be described thus: Inhibition of human full length recombinant tau-441 expressed in Escherichia coli assessed as inhibition of heparin-induced protein aggregation by measuring reduction in fluorescence intensity at 5 to 120 uM incubated for 72 hrs by Proteo-stat fluorescence aggregation assay. The conditions noted are these: dose microM 5-120, time 72.0 hrs. In a few lines: (§1)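 Recombinant full-length tau441 (19.8 μM final, 909 μg/mL) is aggregated with heparin (4.95 μM final) in pH 6.8 tau buffer (MES, EGTA, NaCl) for 72 h at 37 °C. Compounds are dissolved in DMSO and added at 5, 40, 120 or 250 μM final. A 10 μL aliquot is mixed 10:1 v/v with Proteostat reagent and read at ex 550/em 600 nm. Triplicates. IC50 comes from a sigmoidal dose-response fit.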

Test [3] shares this target. Briefly: Inhibition of human full length recombinant tau-441 expressed in Escherichia coli assessed as inhibition of heparin-induced beta-sheet formation and protein aggregation by measuring fluorescence intensity at 120 uM incubated for 72 hrs by Proteo-stat fluorescence aggregation assay. In a few lines: as §1
For test [4] the target is unchanged. The test can be described thus: Inhibition of human full length recombinant tau-441 expressed in Escherichia coli assessed as inhibition of heparin-induced protein aggregation by measuring reduction in fluorescence intensity incubated for 72 hrs by Proteo-stat fluorescence aggregation assay. As to conditions: for pIC50: read-out: IC50.
Test [5] has the same target. Briefly: Inhibition of human full length recombinant tau-441 expressed in Escherichia coli assessed as inhibition of heparin-induced protein aggregation by measuring fluorescence intensity at 120 uM incubated for 72 hrs by Bis-ANS fluorescence assay. In a few lines: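 Tau441 (19.8 μM) with heparin (4.95 μM) and compound (120 μM) in DMSO/tau buffer pH 6.8 is aged 72 h at 37 °C. A 10 μL aliquot gets Bis-ANS (100 μM final, from stock in 20 mM Tris pH 7.4) for 60 min at room temperature. Emission is scanned 400–600 nm at 25 °C (ex 350 nm) and the 510 nm intensity is taken. Triplicate measurements.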

Test [6] has the same target. The test can be described thus: Inhibition of human full length recombinant tau-441 expressed in Escherichia coli assessed as inhibition of heparin-induced protein aggregation by measuring reduction in fibrillization by measuring reduction in short and long filaments and fibrillar network formation at 120 uM incubated for 72 hrs by transmission electron microscopy.
Test [7] can be described thus: Inhibition of N-terminal His6-tagged human tau K18deltaK280 mutant assessed as inhibition of protein aggregation.

pIC50: −log10 of the molar value. Activity calls are given as the source filed them. No cut-off for these calls is given here. Bounds are passed on as bounds.

T1 sequence (P10636 whole entry): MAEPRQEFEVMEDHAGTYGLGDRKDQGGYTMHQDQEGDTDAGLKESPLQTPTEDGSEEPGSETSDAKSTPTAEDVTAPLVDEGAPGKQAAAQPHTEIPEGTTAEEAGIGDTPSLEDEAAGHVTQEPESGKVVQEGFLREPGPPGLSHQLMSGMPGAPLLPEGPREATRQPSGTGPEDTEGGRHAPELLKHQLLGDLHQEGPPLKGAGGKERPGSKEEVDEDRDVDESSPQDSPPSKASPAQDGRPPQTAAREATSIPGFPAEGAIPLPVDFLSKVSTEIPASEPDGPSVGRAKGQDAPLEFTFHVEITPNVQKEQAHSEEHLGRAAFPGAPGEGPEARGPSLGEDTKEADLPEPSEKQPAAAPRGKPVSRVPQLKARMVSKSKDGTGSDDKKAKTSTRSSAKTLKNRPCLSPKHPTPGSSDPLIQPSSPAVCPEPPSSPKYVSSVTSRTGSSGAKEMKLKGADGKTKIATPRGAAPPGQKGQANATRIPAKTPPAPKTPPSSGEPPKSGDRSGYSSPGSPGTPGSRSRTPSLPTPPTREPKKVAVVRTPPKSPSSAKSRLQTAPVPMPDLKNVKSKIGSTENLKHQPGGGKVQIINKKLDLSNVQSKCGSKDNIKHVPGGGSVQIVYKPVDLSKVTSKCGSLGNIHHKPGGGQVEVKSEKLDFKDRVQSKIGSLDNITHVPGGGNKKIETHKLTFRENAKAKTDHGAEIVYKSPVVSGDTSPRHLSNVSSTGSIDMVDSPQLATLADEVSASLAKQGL

With `CCCN(CCN1CCN(c2ccc(-c3ccc(O)c(O)c3)cc2)CC1)[C@H]1CCc2c(O)cccc2C1`, the inhibition entry in test [1], in test [2] and in test [6] was “Active” in each case. Moreover, the Activity in test [3] is 1000 a.u; in test [5], 1500 a.u. Also, the pIC50 in test [4] was 4.60.
For the compound `O=C(O[C@@H]1Cc2c(O)cc(O)cc2O[C@@H]1c1cc(O)c(O)c(O)c1)c1cc(O)c(O)c(O)c1` [EPIGALOCATECHIN GALLATE], in test [7], the pIC50 was less than 3.70.
Take `CCCN(CCN1CCN(c2ccc(-c3ccc(O)c(O)c3)cc2)CC1)[C@H]1CCc2nc(N)sc2C1`: the inhibition entry in test [1], in test [2] and in test [6] was “Active” each time. Besides, the Activity in test [3] and in test [5] was 1000 a.u in each case. Also, the negative logarithm of the IC50 (pIC50) in test [4] is 4.68.
On to `CN(C)c1ccc2nc3ccc(=[N+](C)C)cc-3sc2c1`, for which, in test [1], the inhibition amounted to 95%. Further, the inhibition result in test [2] and in test [6] was “Active” each time. The Activity is 1000 a.u in test [3] and 400 a.u in test [5].
`CCCN(CCN1CCN(c2ccc3[nH]c4ccccc4c3c2)CC1)[C@H]1CCc2nc(N)sc2C1`: the inhibition entry in test [1], in test [2], in test [5] and in test [6] was “inactive” in each case. Besides, the Activity in test [3] was 7000 a.u. Further, the IC50 result in test [4] is reported as “Not Active”.
In the case of `CCCN(CCN1CCN(c2ccc(-c3ccccc3)cc2)CC1)[C@H]1CCc2nc(N)sc2C1`, the inhibition result in test [1], in test [2], in test [5] and in test [6] was “inactive” in each case. Moreover, the Activity in test [3] came out at 9000 a.u. The IC50 result in test [4] was “Not Active”.

As usually defined, the inhibition is the share of the control response that was lost under treatment. Usually pIC50 stands for −log10 of the IC50, conventionally taken in molar units.

The record behind these values is ChEMBL document CHEMBL4725383 (Bioorg Med Chem, 2020).
